Measurements from the array DNA melting data of Ke et al. (doi:10.1101/2024.01.08.574731).

Assays:
[1] = melting temperature; fluorescence melt of hairpins on a sequencing array, two-state fit, raised by 9.35 °C to match UV melts; conditions: sodium 0.088 M
Outline: (§1)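 Cy3 signals were normalised both to pre-quench Cy3 and to control constructs. They came from library hairpins carrying annealed Cy3 and quencher oligos on a sequenced MiSeq flow cell, imaged in 50 mM Na-HEPES pH 8.0, 25 mM NaCl, in 2.5 °C steps up to 60 °C. Bootstrapped two-state fits gave melting temperature and folding enthalpy, and four replicates were combined by inverse variance. Fitted temperatures were then raised by 9.35 °C to match UV melts.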

[2] = folding enthalpy; higher = less favourable; fluorescence melt of hairpins on a sequencing array, two-state fit; conditions: sodium 0.088 M
Outline: as §1

Row | Sequence | Tm [1] | folding enthalpy [2]
1 | GGCGTAGGAAACTATGCC (((.(((....))).))) | 53.5 °C | -41.8 kcal/mol
2 | GCGGGTGTCCGC ((((....)))) | 58.2 °C | -22.8 kcal/mol
3 | GATACCGCGAAAGCGATC (((..(((....)))))) | 23 °C | -7.65 kcal/mol
4 | GCGACTGTTCGC ((((....)))) | 47.8 °C | -22.5 kcal/mol
5 | GGAGATACGAAAGTATCC (((..(((....)))))) | 40.9 °C | -12.7 kcal/mol
6 | GATCACCGCCGTGATC ((((((....)))))) | 54.4 °C | -48.4 kcal/mol
7 | GTTTAAGGAAACTTAAGC (.(((((....))))).) | 32.4 °C | -13.9 kcal/mol
8 | GTGGTTGGAAACAACTAC ((.((((....)))).)) | 47.8 °C | -24.8 kcal/mol
9 | CGAGCGGAAACGCTATCG ((((((....)))..))) | 35.1 °C | -13.1 kcal/mol
10 | GCATGCGGAAACGCGTGC (((.(((....))).))) | 67.6 °C | -45.2 kcal/mol
11 | GAGCATCCGAAAGGACTC (((..(((....)))))) | 27.5 °C | -10.8 kcal/mol
12 | GATCCAGCTGTGGATC ((((((....)))))) | 50.3 °C | -38.8 kcal/mol
13 | GCGTGGCGAAAGCCCTGC ((..(((....)))..)) | 47.2 °C | -18.3 kcal/mol
14 | GTGACCGAAAGGTGCCAC ((((((....)))..))) | 30.2 °C | -12.1 kcal/mol
15 | GGGTGCCCGAAAGGGCCC (((..(((....)))))) | 55.5 °C | -11.6 kcal/mol
16 | GTGGGTCGAAAGACGCAC (((.(((....))).))) | 63.3 °C | -34.3 kcal/mol
17 | GCACGCGAAAGCGCATGC ((((((....)))..))) | 43 °C | -13.6 kcal/mol
18 | GTCCGCCCGAAAGGGGAC (((..(((....)))))) | 47.3 °C | -18.7 kcal/mol
19 | GTCAACTCGAAAGAGGAC (((..(((....)))))) | 33.2 °C | -20.3 kcal/mol
20 | GATCAACCTATTGATC ((((((....)))))) | 41.5 °C | -29 kcal/mol
21 | AATGGGAAACCATT (((((....))))) | 37.7 °C | -14.1 kcal/mol
22 | GTTATGTCGAAAGACAAC (((..(((....)))))) | 28.5 °C | -10.6 kcal/mol
23 | GCGTGGCGAAAGCGAAGC ((.(.((....)).).)) | 50.5 °C | -16.9 kcal/mol
24 | GTTGTGCGAAAGCAGAAC (((.(((....))).))) | 54.1 °C | -30.9 kcal/mol

Row | Sequence | Tm [1] | folding enthalpy [2]
25 | GACTTGGGAAACCAAGCC (.(((((....))))).) | 41.8 °C | -19.1 kcal/mol
26 | GAAACCGAAAGGTCTTTC ((((((....)))..))) | 32.3 °C | -14 kcal/mol
27 | GTTGTCGCGAAAGCGAAC (((..(((....)))))) | 56.9 °C | -15.7 kcal/mol
28 | GCCGGGCGAAAGCCTCGC ((..(((....)))..)) | 48.3 °C | -11.1 kcal/mol
29 | GATCTATTGCTAGATC ((((((....)))))) | 40.5 °C | -32.8 kcal/mol
30 | GATCCCTCTGGGGATC ((((((....)))))) | 61.5 °C | -39.1 kcal/mol
31 | GCGTTTTGACGC ((((....)))) | 55.2 °C | -25.2 kcal/mol
32 | GAATCCCGAAAGGGTTTC (((.(((....))).))) | 45.6 °C | -23.6 kcal/mol
33 | GATCAGGATTCTGATC ((((((....)))))) | 49.8 °C | -38.6 kcal/mol
34 | CAATCGAAAGATTG (((((....))))) | 51.3 °C | -22.6 kcal/mol
35 | GGCCACCCGAAAGGGGCC (((..(((....)))))) | 61.3 °C | -23.2 kcal/mol
36 | GCCCTCGAAAGAGTAGGC ((((((....)))..))) | 49 °C | -29.5 kcal/mol
37 | GTTTAGTCGAAAGACAAC (((..(((....)))))) | 27.4 °C | -10.8 kcal/mol
38 | GTCCATCGAAAGATTGAC (((.(((....))).))) | 39.7 °C | -34.1 kcal/mol
39 | GGAATCTCGAAAGAGTCC (((..(((....)))))) | 33.2 °C | -18.4 kcal/mol
40 | GAAGCAGGAAACTGCCTC ((.((((....)))).)) | 34.5 °C | -13.2 kcal/mol
41 | GGCTACGGAAACACAGCC ((((..(....)..)))) | 35.5 °C | -23.6 kcal/mol
42 | GCTGATGAAAATCAGC ((((((....)))))) | 60.6 °C | -35.8 kcal/mol
43 | GTTGGGGCGAAAGCCAAC (((..(((....)))))) | 46 °C | -16.5 kcal/mol
44 | GACCACGAAAGTGTTGTC ((((((....)))..))) | 34.4 °C | -18.7 kcal/mol
45 | GCGTAGCGAAAGCTGTGC ((..(((....)))..)) | 46.1 °C | -10 kcal/mol
46 | CGACCGGAAACGGTTTCG ((((((....)))..))) | 33.5 °C | -10.3 kcal/mol
47 | CGTTCACGGAAACGTACG (((..(((....)))))) | 39 °C | -15.2 kcal/mol
48 | GTCCGGAAACGGAC (((((....))))) | 67.4 °C | -28.2 kcal/mol

Row | Sequence | Tm [1] | folding enthalpy [2]
49 | GATTCCGAAAGGAAGATC ((((((....)))..))) | 45.4 °C | -22.3 kcal/mol
50 | GATCAAACTTTGATC ((((((...)))))) | 41.9 °C | -31.6 kcal/mol
51 | GCTTGGCGAAAGCCGTGC ((..(((....)))..)) | 53.4 °C | -15.3 kcal/mol
52 | GGCTTCCGAAAGGATGCC (((.(((....))).))) | 62 °C | -48.9 kcal/mol
53 | GCAAGGCGAAAGCTTGGC ((.(.((....)).).)) | 44 °C | -17.9 kcal/mol
54 | GGAGGTCGAAAGACTCC (((.(((....)))))) | 51.1 °C | -21.3 kcal/mol
55 | GTACGAGCGAAAGCTTAC (((..(((....)))))) | 22.6 °C | -8.2 kcal/mol
56 | GCAATGCGAAAGCGTCGC ((.(.((....)).).)) | 45.4 °C | -19.3 kcal/mol
57 | GATCGTGTCACGATC ((((((...)))))) | 59.3 °C | -38.2 kcal/mol
58 | GACTCAACGAAAGTTGTC (((..(((....)))))) | 29.9 °C | -10.2 kcal/mol
59 | GTGCAGACGAAAGTCCAC (((..(((....)))))) | 37.9 °C | -16.9 kcal/mol
60 | GGGAAGTCGAAAGACCCC (((..(((....)))))) | 44.8 °C | -22.7 kcal/mol
61 | GGTGCCCCGAAAGGGACC (((..(((....)))))) | 47.9 °C | -16.2 kcal/mol
62 | GATCGCGCGAAAGCGATC (((..(((....)))))) | 60.1 °C | -25.8 kcal/mol
63 | GATCTTTCCTAAGATC ((((((....)))))) | 45.1 °C | -34.2 kcal/mol
64 | GCATGGCGAAAGCGCTGC (((..((....))..))) | 51.6 °C | -18.6 kcal/mol
65 | GCGTCATGACGC ((((....)))) | 61.9 °C | -30.9 kcal/mol
66 | GCGGCTCCGAAAGGACGC (((..(((....)))))) | 54.7 °C | -41.2 kcal/mol
67 | GAGAAACGAAAGTTCTC (((.(((....)))))) | 40.9 °C | -24.4 kcal/mol
68 | GAAGTGGAAACACTTC ((((((....)))))) | 54 °C | -33.7 kcal/mol
69 | GATCACCGAAGTGATC ((((((....)))))) | 55.8 °C | -38.1 kcal/mol
70 | GAGCCCGGAAACGGACCC (.(.(((....))).).) | 25.7 °C | -11.2 kcal/mol
71 | GATCGAATACTCGATC ((((((....)))))) | 49.9 °C | -37.5 kcal/mol
72 | GTCGACGAAAGTCTGAC ((((((....))).))) | 49.5 °C | -21.8 kcal/mol

Row | Sequence | Tm [1] | folding enthalpy [2]
73 | GGTAGCGAAAGCTCGACC ((((((....)))..))) | 34.6 °C | -15.1 kcal/mol
74 | GGACGTGGAAACGCGTCC (((((.(....).))))) | 61.9 °C | -45.2 kcal/mol
75 | GCGAGGGGAAACCCCCGC (((.(((....))).))) | 59.6 °C | -27.5 kcal/mol
76 | GCGTCGCCGAAAGGCCGC (((..(((....)))))) | 57.1 °C | -19.3 kcal/mol
77 | CGGATCGGAAACGAACCG (((.(((....))).))) | 52 °C | -42.7 kcal/mol
78 | GATCCGGTAGCGGATC ((((((....)))))) | 64.2 °C | -31.3 kcal/mol
79 | GGCAGAGGAAACTTTGCC ((((.((....)).)))) | 48.6 °C | -35.5 kcal/mol
80 | GGTTGCGAAAGCACTACC ((((((....)))..))) | 37.4 °C | -11.9 kcal/mol
81 | GATCGCACAAGCGATC ((((((....)))))) | 69.3 °C | -37 kcal/mol
82 | GGTGGAGGAAACTCCACC (((((((....))))))) | 67.5 °C | -38.6 kcal/mol
83 | GCCAACGAAAGTTCAGGC ((((((....)))..))) | 40.7 °C | -28.2 kcal/mol
84 | AGCAGGAAACTGCT (((((....))))) | 52.7 °C | -22.8 kcal/mol
85 | GATCAACGAAAGTTATC (((.(((....)))))) | 25.4 °C | -9.84 kcal/mol
86 | GGGAGACGAAAGTCACCC (((.(((....))).))) | 58.2 °C | -31.5 kcal/mol
87 | GCTCGGCGAAAGCTGTGC ((.(.((....)).).)) | 60.2 °C | -15.4 kcal/mol
88 | GCCAACGAAAGTTCGGC ((((((....))).))) | 51.2 °C | -26.3 kcal/mol
89 | GATCTCGATTGAGATC ((((((....)))))) | 51.7 °C | -39.4 kcal/mol
90 | ACCGGGAAACCGGT (((((....))))) | 66.5 °C | -16.6 kcal/mol
91 | GCCACTGGAAACAACGGC (((..((....))..))) | 27.6 °C | -17.3 kcal/mol
92 | GTAGAGCGAAAGCTTTAC (((.(((....))).))) | 47.5 °C | -24.4 kcal/mol
93 | GATCACTACAGTGATC ((((((....)))))) | 60.6 °C | -40.5 kcal/mol
